# Legend:
# [1] = target: T1, Ephrin type-A receptor 1 (Homo sapiens) (UniProt P21709); experiment: Inhibition of human recombinant EphA1 at 40 nM in presence of ATP by radiometric assay relative to control
# T1 sequence (whole entry): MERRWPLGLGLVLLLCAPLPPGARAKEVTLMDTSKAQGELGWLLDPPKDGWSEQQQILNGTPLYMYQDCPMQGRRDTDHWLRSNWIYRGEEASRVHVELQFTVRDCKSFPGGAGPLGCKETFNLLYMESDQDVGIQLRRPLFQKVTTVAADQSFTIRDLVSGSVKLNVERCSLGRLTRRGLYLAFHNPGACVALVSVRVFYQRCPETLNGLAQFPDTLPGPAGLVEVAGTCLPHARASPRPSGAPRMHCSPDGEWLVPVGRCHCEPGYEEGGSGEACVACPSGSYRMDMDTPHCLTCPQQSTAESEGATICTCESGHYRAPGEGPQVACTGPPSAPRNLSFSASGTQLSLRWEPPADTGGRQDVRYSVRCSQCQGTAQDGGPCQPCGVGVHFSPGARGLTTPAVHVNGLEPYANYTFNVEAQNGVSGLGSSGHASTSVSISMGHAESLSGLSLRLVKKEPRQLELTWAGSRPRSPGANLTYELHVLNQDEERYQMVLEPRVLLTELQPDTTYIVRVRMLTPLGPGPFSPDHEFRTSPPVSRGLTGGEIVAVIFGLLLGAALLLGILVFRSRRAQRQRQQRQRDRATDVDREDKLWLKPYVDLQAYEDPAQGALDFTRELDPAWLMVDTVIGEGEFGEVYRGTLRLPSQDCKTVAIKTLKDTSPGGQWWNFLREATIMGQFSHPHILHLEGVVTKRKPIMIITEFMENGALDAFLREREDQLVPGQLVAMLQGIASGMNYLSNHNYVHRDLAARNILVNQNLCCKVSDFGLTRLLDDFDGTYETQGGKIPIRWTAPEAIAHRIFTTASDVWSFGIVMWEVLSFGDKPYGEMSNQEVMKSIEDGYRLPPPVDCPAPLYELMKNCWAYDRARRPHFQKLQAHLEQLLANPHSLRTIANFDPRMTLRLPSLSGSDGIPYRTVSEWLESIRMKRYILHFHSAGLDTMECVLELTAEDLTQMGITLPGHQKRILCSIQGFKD
# [2] = target: Bone morphogenetic protein receptor type-1B (Homo sapiens) (UniProt O00238); experiment: Inhibition of human recombinant BMPR1B at 40 nM in presence of ATP by radiometric assay relative to control
# How it was run: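 Part of a radiometric in vitro activity panel of 327 recombinant human kinases. Each kinase was tested in duplicate at one inhibitor concentration. Activity remaining was expressed as a percentage of the vehicle control, and percent inhibition was taken as 100 minus that value.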
# [3] = target: SRSF protein kinase 3 (Homo sapiens) (UniProt Q9UPE1); experiment: Inhibition of human recombinant MSSK1 at 15 nM related to control ULK1
# [4] = target: Mitogen-activated protein kinase kinase kinase kinase 1 (Homo sapiens) (UniProt Q92918); experiment: Inhibition of human recombinant HPK1 at 15 nM related to control ULK1
# [5] = target: Tyrosine-protein kinase Blk (Homo sapiens) (UniProt P51451); experiment: Inhibition of human recombinant BLK at 500 nM related to control ULK1
# [6] = target: Cyclin-dependent kinase 1 (Homo sapiens) (UniProt P06493); experiment: Inhibition of human recombinant CDC2 at 500 nM related to control ULK1
# [7] = target: Serine/threonine-protein kinase pim-1 (Homo sapiens) (UniProt P11309); experiment: Inhibition of human recombinant PIM1 at 500 nM related to control ULK1
# [8] = target: T2, cGMP-dependent protein kinase 1 (Homo sapiens) (UniProt Q13976); experiment: Inhibition of human recombinant PKG1 at 500 nM in presence of ATP by radiometric assay relative to control
# T2 sequence (whole entry): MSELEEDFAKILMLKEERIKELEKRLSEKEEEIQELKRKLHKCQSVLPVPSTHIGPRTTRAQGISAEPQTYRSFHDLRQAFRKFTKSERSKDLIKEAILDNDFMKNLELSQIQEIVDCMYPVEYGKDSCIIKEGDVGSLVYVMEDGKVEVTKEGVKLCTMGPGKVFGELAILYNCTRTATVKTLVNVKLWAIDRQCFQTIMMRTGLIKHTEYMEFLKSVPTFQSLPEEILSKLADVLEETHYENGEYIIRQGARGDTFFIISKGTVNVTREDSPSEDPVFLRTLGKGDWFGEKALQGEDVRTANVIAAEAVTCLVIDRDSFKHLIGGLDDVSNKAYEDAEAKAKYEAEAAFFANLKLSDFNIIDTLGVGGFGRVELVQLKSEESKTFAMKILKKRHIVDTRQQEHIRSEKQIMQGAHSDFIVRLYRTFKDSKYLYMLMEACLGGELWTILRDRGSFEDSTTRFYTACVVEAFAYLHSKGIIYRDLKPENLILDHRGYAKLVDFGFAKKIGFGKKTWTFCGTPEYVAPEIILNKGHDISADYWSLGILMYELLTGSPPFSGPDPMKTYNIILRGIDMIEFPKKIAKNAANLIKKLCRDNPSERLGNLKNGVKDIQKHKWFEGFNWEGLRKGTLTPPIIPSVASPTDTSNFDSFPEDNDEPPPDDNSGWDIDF
# [9] = target: Serine/threonine-protein kinase 38-like (Homo sapiens) (UniProt Q9Y2H1); experiment: Inhibition of human recombinant NDR2 at 500 nM related to control ULK1
# Chain of Serine/threonine-protein kinase 38-like (Homo sapiens) (Q9Y2H1 2-464 limits assumed): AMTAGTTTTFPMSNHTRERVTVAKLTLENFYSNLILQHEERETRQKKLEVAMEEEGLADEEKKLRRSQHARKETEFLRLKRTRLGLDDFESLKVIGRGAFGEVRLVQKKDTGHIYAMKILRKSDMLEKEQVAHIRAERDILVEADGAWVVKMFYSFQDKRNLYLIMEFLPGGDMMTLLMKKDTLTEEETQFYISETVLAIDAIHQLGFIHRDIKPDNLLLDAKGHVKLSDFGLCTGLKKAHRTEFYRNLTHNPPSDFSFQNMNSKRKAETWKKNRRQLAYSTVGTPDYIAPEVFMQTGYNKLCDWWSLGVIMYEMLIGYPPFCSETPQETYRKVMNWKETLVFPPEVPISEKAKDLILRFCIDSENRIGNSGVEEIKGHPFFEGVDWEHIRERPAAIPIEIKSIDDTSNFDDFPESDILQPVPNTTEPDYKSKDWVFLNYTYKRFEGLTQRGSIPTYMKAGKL
# Chain of Mitogen-activated protein kinase kinase kinase kinase 1 (Homo sapiens) (Q92918 whole entry, looked up): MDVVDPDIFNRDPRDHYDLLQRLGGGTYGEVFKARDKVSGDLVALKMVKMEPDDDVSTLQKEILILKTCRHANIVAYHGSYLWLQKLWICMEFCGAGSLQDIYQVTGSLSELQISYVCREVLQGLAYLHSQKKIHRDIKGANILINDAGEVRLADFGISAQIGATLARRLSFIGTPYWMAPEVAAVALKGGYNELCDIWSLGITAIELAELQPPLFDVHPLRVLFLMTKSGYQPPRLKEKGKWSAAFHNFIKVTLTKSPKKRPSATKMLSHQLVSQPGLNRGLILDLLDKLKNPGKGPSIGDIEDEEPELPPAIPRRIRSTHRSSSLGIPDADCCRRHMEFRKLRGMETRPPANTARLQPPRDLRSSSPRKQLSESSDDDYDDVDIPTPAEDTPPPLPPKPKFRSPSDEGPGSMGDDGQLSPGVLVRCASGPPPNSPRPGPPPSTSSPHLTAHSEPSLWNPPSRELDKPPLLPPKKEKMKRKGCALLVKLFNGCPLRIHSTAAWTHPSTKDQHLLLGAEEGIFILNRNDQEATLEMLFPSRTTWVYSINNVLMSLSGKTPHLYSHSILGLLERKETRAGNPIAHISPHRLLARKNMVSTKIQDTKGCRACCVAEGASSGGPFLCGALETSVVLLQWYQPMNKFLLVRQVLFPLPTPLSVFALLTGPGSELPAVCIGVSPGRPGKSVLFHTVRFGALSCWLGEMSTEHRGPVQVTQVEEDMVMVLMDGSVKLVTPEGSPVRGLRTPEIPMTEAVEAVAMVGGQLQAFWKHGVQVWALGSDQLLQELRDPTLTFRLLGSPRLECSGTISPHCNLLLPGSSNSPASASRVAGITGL
# Chain of Tyrosine-protein kinase Blk (Homo sapiens) (P51451 2-505 limits assumed): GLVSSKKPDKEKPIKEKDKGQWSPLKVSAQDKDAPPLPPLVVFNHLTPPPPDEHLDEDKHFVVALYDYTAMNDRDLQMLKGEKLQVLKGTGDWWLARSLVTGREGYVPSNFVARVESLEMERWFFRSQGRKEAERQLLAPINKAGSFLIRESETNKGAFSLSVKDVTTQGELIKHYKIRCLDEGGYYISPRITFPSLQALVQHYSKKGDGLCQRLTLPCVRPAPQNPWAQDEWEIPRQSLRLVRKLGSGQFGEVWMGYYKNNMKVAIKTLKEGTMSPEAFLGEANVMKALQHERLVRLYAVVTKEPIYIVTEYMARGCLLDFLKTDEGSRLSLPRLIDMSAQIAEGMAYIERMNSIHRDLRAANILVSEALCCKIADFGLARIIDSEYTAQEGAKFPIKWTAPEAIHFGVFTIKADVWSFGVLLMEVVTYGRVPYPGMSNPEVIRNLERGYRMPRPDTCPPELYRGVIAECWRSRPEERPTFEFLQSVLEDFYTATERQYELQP
# Chain of Serine/threonine-protein kinase pim-1 (Homo sapiens) (P11309 whole entry, looked up): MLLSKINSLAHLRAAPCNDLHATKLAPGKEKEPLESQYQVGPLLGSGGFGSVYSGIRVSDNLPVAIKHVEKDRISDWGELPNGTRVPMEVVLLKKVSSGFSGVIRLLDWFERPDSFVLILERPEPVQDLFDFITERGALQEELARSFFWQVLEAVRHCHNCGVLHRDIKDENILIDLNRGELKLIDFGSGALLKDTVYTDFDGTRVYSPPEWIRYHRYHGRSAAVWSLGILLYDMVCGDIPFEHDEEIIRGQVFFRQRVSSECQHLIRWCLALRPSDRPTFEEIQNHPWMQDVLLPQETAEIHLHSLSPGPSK
# Chain of Cyclin-dependent kinase 1 (Homo sapiens) (P06493 whole entry, looked up): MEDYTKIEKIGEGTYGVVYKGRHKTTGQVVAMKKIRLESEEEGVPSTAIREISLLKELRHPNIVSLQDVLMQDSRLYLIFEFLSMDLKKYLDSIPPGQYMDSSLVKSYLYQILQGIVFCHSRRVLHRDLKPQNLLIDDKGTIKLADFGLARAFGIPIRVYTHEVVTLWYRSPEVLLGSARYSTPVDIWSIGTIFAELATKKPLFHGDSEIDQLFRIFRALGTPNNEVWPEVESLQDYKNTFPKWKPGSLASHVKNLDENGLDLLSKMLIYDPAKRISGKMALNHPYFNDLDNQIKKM
# Chain of SRSF protein kinase 3 (Homo sapiens) (Q9UPE1 whole entry): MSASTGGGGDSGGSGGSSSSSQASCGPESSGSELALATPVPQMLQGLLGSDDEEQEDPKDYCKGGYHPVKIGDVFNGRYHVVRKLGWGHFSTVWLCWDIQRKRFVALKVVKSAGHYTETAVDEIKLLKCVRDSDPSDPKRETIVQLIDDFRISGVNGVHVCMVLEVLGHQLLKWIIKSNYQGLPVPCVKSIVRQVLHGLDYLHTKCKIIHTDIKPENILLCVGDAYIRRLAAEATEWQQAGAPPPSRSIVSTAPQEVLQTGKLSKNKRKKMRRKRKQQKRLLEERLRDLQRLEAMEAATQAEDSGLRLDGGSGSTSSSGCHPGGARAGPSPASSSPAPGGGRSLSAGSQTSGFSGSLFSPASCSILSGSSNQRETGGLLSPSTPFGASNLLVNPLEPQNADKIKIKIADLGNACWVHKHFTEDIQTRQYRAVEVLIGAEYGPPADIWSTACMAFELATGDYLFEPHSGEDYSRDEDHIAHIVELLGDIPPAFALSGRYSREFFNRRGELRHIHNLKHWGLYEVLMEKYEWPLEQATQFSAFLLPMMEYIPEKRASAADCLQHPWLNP
# Chain of Bone morphogenetic protein receptor type-1B (Homo sapiens) (O00238 whole entry): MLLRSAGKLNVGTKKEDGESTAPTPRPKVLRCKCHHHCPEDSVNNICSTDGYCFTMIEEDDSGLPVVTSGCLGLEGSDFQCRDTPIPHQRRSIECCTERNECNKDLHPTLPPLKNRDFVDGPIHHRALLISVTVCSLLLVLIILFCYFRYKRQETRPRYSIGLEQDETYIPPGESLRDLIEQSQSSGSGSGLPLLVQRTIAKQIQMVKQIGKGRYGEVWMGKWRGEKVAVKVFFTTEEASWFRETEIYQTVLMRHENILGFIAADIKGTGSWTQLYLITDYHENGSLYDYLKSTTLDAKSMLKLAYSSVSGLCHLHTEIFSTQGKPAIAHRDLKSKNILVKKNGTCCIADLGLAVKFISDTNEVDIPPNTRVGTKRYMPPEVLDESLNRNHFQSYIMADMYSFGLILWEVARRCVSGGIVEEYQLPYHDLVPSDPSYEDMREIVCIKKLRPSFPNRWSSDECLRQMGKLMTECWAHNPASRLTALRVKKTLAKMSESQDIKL
compound,measurement,setting,value
O=C(N[C@@H](C1CC1)C(F)(F)F)c1cc(-c2cnn3cc(-c4ccc(F)cc4)cnc23)cs1,inhibition,[1],0%
same,inhibition,[2],0%
CC(C)[C@H](NC(=O)c1cc(-c2cnn3cc(-c4ccc(OCCN5CCCCC5)cc4)cnc23)cs1)C(F)(F)F,fold change (FC),[3],0
same,fold change (FC),[4],0
CNC(=O)c1ccccc1Oc1nc(Nc2cc(OC)c(OC)c(OC)c2)ncc1Br,fold change (FC),[5],0.39
same,fold change (FC),[6],0.41
same,fold change (FC),[7],0.03
same,inhibition,[8],4%
same,fold change (FC),[9],0.2

# Source: ChEMBL document CHEMBL5653631, “A Potent and Selective ULK1 Inhibitor Suppresses Autophagy and Sensitizes Cancer Cells to Nutrient Stress” (iScience, 2018)
